Source: ChEMBL document CHEMBL4052730, “Synthesis and evaluation of (E)-2-(5-phenylpent-2-en-4-ynamido)cyclohex-1-ene-1-carboxylate derivatives as HCA2 receptor agonists” (Bioorg Med Chem, 2017)

Key:
[1] = target: T1, Hydroxycarboxylic acid receptor 2 (Homo sapiens, UniProt Q8TDS4); assay: Displacement of [5,6-3H]-nicotinic acid from recombinant human HCA2 receptor expressed in Flp-IN HEK cell membranes after 2 hrs by microbeta counting method
How it was run: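 Membranes from human HCA2-expressing Flp-In-293 cells were prepared by acoustic disruption in TE buffer (pH 7.6) and centrifugation at 21,000g. They were used at 25 µg/well in 50 mM Tris-HCl, 1 mM MgCl2, 0.02% CHAPS, pH 7.6, without BSA. Competition with 20 nM [5,6-3H]-nicotinic acid ran 2 h at room temperature, followed by GF/B filtration and scintillation counting. Duplicates, repeated three times.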

[2] = target: T1, Hydroxycarboxylic acid receptor 2; assay: Agonist activity at recombinant human HCA2 receptor expressed in Flp-IN HEK cells assessed as reduction in forskolin-stimulated cAMP accumulation measured after 30 mins; format: functional, cell-based
How it was run: (§1)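 Flp-In-293 cells stably expressing recombinant human HCA2, 12,000 cells/well, treated with compounds plus 3 µM forskolin for 30 min in PBS containing 0.5 mM IBMX, without BSA. Read-out is reduction of forskolin-stimulated cAMP, reported as EC50 and as maximal inhibition (%). Mean ± SD of at least three experiments, each in duplicate.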

[3] = target: T1, Hydroxycarboxylic acid receptor 2; assay: Agonist activity at recombinant human HCA2 receptor expressed in Flp-IN HEK cells assessed as reduction in forskolin-stimulated cAMP accumulation measured after 30 mins relative to control; format: functional, cell-based; how it was run: as §1

T1 sequence (Q8TDS4 whole entry): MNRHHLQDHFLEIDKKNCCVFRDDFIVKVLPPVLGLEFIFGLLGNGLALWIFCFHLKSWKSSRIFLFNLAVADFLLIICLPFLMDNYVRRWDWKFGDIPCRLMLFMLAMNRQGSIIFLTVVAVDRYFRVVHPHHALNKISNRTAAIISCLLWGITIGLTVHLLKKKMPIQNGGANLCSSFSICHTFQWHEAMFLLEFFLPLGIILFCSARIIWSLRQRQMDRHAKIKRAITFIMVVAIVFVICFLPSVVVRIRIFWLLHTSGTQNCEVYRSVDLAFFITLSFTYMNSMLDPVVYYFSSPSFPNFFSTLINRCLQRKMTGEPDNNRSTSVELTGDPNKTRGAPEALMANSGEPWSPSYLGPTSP

| Structure (SMILES) | IC50 [1] [nM] | EC50 [2] [nM] | Emax [3] [%] |
| --- | --- | --- | --- |
| O=C(/C=C/C#Cc1ccc(O)cc1F)NC1=C(C(=O)O)CCCC1 | 331 | 110 | 96 |
| O=C(CCC#Cc1ccc(C(=O)O)cc1)NC1=C(C(=O)O)CCCC1 | 3620 | 5610 | 74 |
| O=C(CCC#Cc1ccc(O)cn1)NC1=C(C(=O)O)CCCC1 | 665 | 3370 | 91 |
| O=C(CCC#Cc1ccccc1O)NC1=C(C(=O)O)CCCC1 | 229 | 720 | 93 |
| O=C(CCC#Cc1ccc(F)cc1)NC1=C(C(=O)O)CCCC1 | 291 | 630 | 99 |
| O=C(CCC#Cc1cccc(O)c1)NC1=C(C(=O)O)CCCC1 | 138 | 2980 | 89 |
| O=C(CCc1ccc(-c2ccccc2F)cc1)NC1=C(C(=O)O)CCCC1 | 282 | 190 | 97 |
| O=C(/C=C/CCc1ccccc1)NC1=C(C(=O)O)CCCC1 | 2830 | 19600 | 70 |
| O=C(/C=C/C#Cc1ccccc1Cl)NC1=C(C(=O)O)CCCC1 | 88 | 270 | 88 |
| O=C(/C=C/C#Cc1ccccc1)NC1=C(C(=O)O)CCCC1 | 327 | 1010 | 79 |
| O=C(/C=C/C#Cc1cccc(O)c1)NC1=C(C(=O)O)CCCC1 | 383 | 390 | 92 |

Now those with a lower IC50 [1], led by results:

| IC50 [1] [nM] | EC50 [2] [nM] | Emax [3] [%] | Structure (SMILES) |
| --- | --- | --- | --- |
| 76 | 90 | 94 | O=C(CCC#Cc1ccc(O)cc1Cl)NC1=C(C(=O)O)CCCC1 |
| 75 | 130 | 92 | O=C(CCc1ccc(-c2ccccc2Cl)cc1)NC1=C(C(=O)O)CCCC1 |
| 67 | 360 | 90 | O=C(CCC#Cc1ccccc1F)NC1=C(C(=O)O)CCCC1 |
| 58 | 260 | 99 | O=C(CCc1ccc(-c2ccc(O)cc2F)cc1)NC1=C(C(=O)O)CCCC1 |
| 56 | 190 | 95 | O=C(CCC#Cc1ccccc1Cl)NC1=C(C(=O)O)CCCC1 |
| 40 | 410 | 90 | O=C(CCc1ccc(-c2ccccc2O)cc1)NC1=C(C(=O)O)CCCC1 |
| 37 | 250 | 78 | O=C(/C=C/C#Cc1ccccc1O)NC1=C(C(=O)O)CCCC1 |
| 32 | 230 | 96 | O=C(CCc1ccc(-c2cccc(O)c2)cc1)NC1=C(C(=O)O)CCCC1 |
| 28 | 80 | 93 | O=C(CCC#Cc1ccc(O)cc1F)NC1=C(C(=O)O)CCCC1 |
| 25 | 130 | 97 | O=C(/C=C/C#Cc1ccc(O)cc1)NC1=C(C(=O)O)CCCC1 |
| 21 | 70 | 92 | O=C(CCc1ccc(-c2ccc(O)cc2)cc1)NC1=C(C(=O)O)CCCC1 |
| 16 | 450 | 84 | O=C(/C=C/C#Cc1ccccc1F)NC1=C(C(=O)O)CCCC1 |
| 13 | 160 | 91 | O=C(CCC#Cc1ccc(O)cc1)NC1=C(C(=O)O)CCCC1 |
